Measurements from PMC5327638 (Theranostics, 2017).

Assays:
[1] = tested on: MDAMB231 X4 tumor-bearing Balb/c nude mice; test: Biodistribution by radiodetection; format: in vivo, mouse; conditions: 24 h after i.v. 50 μg (10 MBq), ^111In
Summary of the method: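 Tracer was labelled with 111In alone or with 111In plus 165Ho, and 50 μg (10 MBq) was given i.v.; some mice had SPECT at 24 h first. Mice were killed at 24 h, and tissues were excised and weighed; dual-label samples were halved before weighing. Gamma counting used 245 keV for 60 s. cpm were converted to MBq, corrected for decay and counting efficiency. %ID/g = (MBq in tissue/injected dose ×100%)/tissue weight.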

[2] = tested on: MDAMB231 X4 tumor-bearing Balb/c nude mice; test: In vivo SPECT imaging in tumor-bearing mice; parameters: species or system mouse; conditions: i.v., 50 μg, 10 MBq; 24 hrs post-injection; n=5
[3] = target: chemokine receptor 4 (CXCR4), MDAMB231 X4 cells (Homo sapiens, UniProt P61073); test: Fluorescence flow cytometry saturation binding
Summary of the method: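 Trypsinised cells (300000 per aliquot) were exposed to tracer at 0–1000 nM in 0.1% BSA/PBS for 1 hr at 4 °C, washed three times and resuspended. Flow cytometry used a 635 nm laser with a […] filter. Mean fluorescence counts gave saturation curves. Triplicates, total n=6.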

Sequence of chemokine receptor 4 (CXCR4), MDAMB231 X4 cells (P61073 whole entry): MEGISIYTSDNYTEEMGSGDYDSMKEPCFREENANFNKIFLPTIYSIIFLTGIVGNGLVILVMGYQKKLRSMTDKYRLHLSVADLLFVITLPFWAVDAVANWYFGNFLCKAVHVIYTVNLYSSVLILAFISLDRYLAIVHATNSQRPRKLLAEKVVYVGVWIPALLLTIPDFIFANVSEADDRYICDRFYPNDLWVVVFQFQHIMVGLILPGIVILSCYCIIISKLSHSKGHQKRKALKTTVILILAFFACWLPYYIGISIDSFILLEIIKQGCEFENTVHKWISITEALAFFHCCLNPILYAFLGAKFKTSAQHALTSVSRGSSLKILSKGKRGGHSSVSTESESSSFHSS

Compound: CC(=O)N[C@@H](CCCNC(=N)N)C(=O)N[C@@H](CCCNC(=N)N)C(=O)N[C@@H](Cc1ccc2ccccc2c1)C(=O)N[C@H]1CSSC[C@@H](C(=O)N[C@@H](CCCNC(=N)N)C(N)=O)NC(=O)[C@H](CCCNC(N)=O)NC(=O)[C@H](CCCNC(=N)N)NC(=O)[C@H](Cc2ccc(O)cc2)NC(=O)[C@@H]2CCCN2C(=O)[C@@H](CCCCNC(=O)CCCNC(=O)[C@H](CCCCNC(=O)CCCCCN2C(=CC=CC=CC3=[N+](CCCCS(=O)(=O)O)c4ccc(S(=O)(=O)[O-])cc4C3(C)C)C(C)(C)c3cc(S(=O)(=O)O)ccc32)NC(=O)CN(CCN(CC(=O)O)CC(=O)O)CCN(CC(=O)O)CC(=O)O)NC(=O)[C@H](CCCNC(=N)N)NC(=O)[C@H](CCCNC(N)=O)NC(=O)[C@H](Cc2ccc(O)cc2)NC1=O (single isomer, unassigned) [^111In(^165Ho)-hybrid-Cy5-Ac-TZ14011, metal not drawn]
- tumor to muscle ratio (T/M), radiodetection ([1]; n=3-5): 4.38 ± 1.51

Compound: CC(=O)N[C@@H](CCCNC(=N)N)C(=O)N[C@@H](CCCNC(=N)N)C(=O)N[C@@H](Cc1ccc2ccccc2c1)C(=O)N[C@H]1CSSC[C@@H](C(=O)N[C@@H](CCCNC(=N)N)C(N)=O)NC(=O)[C@H](CCCNC(N)=O)NC(=O)[C@H](CCCNC(=N)N)NC(=O)[C@H](Cc2ccc(O)cc2)NC(=O)[C@@H]2CCCN2C(=O)[C@@H](CCCCNC(=O)CCCNC(=O)[C@H](CCCCNC(=O)CCCCCN2C(=CC=CC=CC3=[N+](CCCCS(=O)(=O)O)c4ccc(S(=O)(=O)[O-])cc4C3(C)C)C(C)(C)c3cc(S(=O)(=O)O)ccc32)NC(=O)CN(CCN(CC(=O)O)CC(=O)O)CCN(CC(=O)O)CC(=O)O)NC(=O)[C@H](CCCNC(=N)N)NC(=O)[C@H](CCCNC(N)=O)NC(=O)[C@H](Cc2ccc(O)cc2)NC1=O (single isomer, unassigned) [^111In-hybrid-Cy5-Ac-TZ14011, metal not drawn]
- uptake on SPECT images [2]: high uptake in the liver and kidneys as well as in the tumor
- uptake in tumor exceeding uptake in muscle, factor [1]: 6

Compound: CC(=O)N[C@@H](CCCNC(=N)N)C(=O)N[C@@H](CCCNC(=N)N)C(=O)N[C@@H](Cc1ccc2ccccc2c1)C(=O)N[C@H]1CSSC[C@@H](C(=O)N[C@@H](CCCNC(=N)N)C(N)=O)NC(=O)[C@H](CCCNC(N)=O)NC(=O)[C@H](CCCNC(=N)N)NC(=O)[C@H](Cc2ccc(O)cc2)NC(=O)[C@@H]2CCCN2C(=O)[C@@H](CCCCNC(=O)CCCNC(=O)[C@H](CCCCNC(=O)CCCCCN2C(=CC=CC=CC3=[N+](CCCCS(=O)(=O)O)c4ccc(S(=O)(=O)[O-])cc4C3(C)C)C(C)(C)c3cc(S(=O)(=O)O)ccc32)NC(=O)CN(CCN(CC(=O)O)CC(=O)O)CCN(CC(=O)O)CC(=O)O)NC(=O)[C@H](CCCNC(=N)N)NC(=O)[C@H](CCCNC(N)=O)NC(=O)[C@H](Cc2ccc(O)cc2)NC1=O (single isomer, unassigned) [hybrid-Cy5-Ac-TZ14011]
- Kd [3]: 245 ± 65 nM
- maximum signal intensity, flow cytometry ([3]; Cy5, saturation binding, n=6): 1100 fluorescence counts
